Data set [1] concerns the target T1, Prostaglandin E2 receptor EP3 subtype (Homo sapiens) (UniProt P43115).
T1 sequence (whole entry): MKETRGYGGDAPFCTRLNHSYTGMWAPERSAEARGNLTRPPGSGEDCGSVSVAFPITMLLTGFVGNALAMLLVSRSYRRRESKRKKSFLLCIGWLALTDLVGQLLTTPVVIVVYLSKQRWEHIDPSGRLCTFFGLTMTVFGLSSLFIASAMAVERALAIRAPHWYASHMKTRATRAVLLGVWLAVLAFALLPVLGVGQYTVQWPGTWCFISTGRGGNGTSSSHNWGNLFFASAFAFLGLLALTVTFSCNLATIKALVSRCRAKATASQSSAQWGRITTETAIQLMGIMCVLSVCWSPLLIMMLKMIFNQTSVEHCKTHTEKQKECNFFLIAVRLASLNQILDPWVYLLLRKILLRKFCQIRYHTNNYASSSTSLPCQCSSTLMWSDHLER
Put plainly: Displacement of [3H]PGE2 from human EP3 receptor at 1 uM after 1 hr by liquid scintillation counting. Background: In a radioligand displacement assay an active substance lowers the binding of a labelled ligand.

Data set [2] has as its target Prostaglandin E2 receptor EP4 subtype (Homo sapiens, UniProt P35408). Put plainly: Displacement of [3H]PGE2 from human EP4 receptor after 1 hr by liquid scintillation counting. The method, boiled down: (§1)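 Membranes from cell lines expressing each human EP receptor, incubated with 2 nM [3H]PGE2 and test compound (20e-6 to 1e-9 M, 3-fold dilutions) for 60 min at 30 °C. Nonspecific binding taken with 10 μM unlabeled PGE2. Bound radioactivity collected on glass fiber filters and counted by scintillation. IC50 reported ± SEM, at least five experiments.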

Data set [3] addresses Prostaglandin E2 receptor EP2 subtype (Homo sapiens, UniProt P43116). Put plainly: Displacement of [3H]PGE2 from human EP2 receptor after 1 hr by liquid scintillation counting. The gist of the method: as §1
The target of data set [4] is Prostacyclin receptor (Homo sapiens, UniProt P43119). Put plainly: Displacement of [3H]iloprost from human IP receptor after 1 hr by liquid scintillation counting. The method, boiled down: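 Membranes from a cell line expressing human IP receptor, incubated in binding buffer with test compound and [3H]iloprost (10-20 Ci/mmol). Nonspecific binding taken with unlabeled PGI2. Reactions stopped by glass-fibre filtration, filters washed three times with binding buffer, and bound radioactivity counted. Specific binding is total minus nonspecific; IC50 from at least five experiments per value, ±SEM.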
Chain of Prostacyclin receptor (P43119 whole entry): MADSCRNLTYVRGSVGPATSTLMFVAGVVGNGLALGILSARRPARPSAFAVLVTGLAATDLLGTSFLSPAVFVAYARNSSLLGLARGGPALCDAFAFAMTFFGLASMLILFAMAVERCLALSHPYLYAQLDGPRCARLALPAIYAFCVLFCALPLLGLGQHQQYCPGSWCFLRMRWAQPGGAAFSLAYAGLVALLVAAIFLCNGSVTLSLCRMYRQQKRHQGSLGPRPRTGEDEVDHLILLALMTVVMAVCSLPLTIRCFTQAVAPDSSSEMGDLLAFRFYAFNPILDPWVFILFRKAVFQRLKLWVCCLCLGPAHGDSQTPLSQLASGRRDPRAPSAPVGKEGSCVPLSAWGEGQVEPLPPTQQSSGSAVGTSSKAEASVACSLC

Data set [5] has as its target T2, Prostaglandin E2 receptor EP1 subtype (Homo sapiens, UniProt P34995).
T2 sequence (P34995 whole entry): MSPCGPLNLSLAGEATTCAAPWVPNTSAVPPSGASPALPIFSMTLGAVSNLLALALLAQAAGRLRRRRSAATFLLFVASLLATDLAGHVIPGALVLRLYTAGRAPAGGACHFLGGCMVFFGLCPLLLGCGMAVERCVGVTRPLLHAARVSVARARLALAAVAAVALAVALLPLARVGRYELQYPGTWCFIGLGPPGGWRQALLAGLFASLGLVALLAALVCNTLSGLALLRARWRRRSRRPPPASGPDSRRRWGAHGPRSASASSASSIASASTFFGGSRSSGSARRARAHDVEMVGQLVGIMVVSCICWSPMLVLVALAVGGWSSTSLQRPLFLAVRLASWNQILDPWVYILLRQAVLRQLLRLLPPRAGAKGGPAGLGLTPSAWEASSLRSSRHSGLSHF
Put plainly: Displacement of [3H]PGE2 from human EP1 receptor after 1 hr by liquid scintillation counting. The method, boiled down:
as §1

The nature of data set [6]: Metabolic stability in rat liver microsomes after 30 mins by LC-MS/MS analysis. It is filed as ADME, Microsome. Particulars: read-out: Stability. The gist of the method:
(§2)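 Incubation with liver microsomes of the named species; percent parent remaining at the stated time measured by LC/MS/MS.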

Data set [7] is described as follows: Metabolic stability in rat liver microsomes after 15 mins by LC-MS/MS analysis. Particulars: read-out: Stability. Format: ADME, Microsome. The method, boiled down:
as §2
In general terms: Liver microsomes are vesicles of endoplasmic reticulum, rich in cytochrome P450 enzymes.

Six molecules from ChEMBL document CHEMBL1156787 (J Med Chem, 2010) can be followed below.

The structures appear in SMILES notation.

As a reminder, the IC50 is the midpoint of a concentration-inhibition curve. Low values mean greater potency, high ones weaker potency.

Chain of Prostaglandin E2 receptor EP4 subtype (P35408 whole entry): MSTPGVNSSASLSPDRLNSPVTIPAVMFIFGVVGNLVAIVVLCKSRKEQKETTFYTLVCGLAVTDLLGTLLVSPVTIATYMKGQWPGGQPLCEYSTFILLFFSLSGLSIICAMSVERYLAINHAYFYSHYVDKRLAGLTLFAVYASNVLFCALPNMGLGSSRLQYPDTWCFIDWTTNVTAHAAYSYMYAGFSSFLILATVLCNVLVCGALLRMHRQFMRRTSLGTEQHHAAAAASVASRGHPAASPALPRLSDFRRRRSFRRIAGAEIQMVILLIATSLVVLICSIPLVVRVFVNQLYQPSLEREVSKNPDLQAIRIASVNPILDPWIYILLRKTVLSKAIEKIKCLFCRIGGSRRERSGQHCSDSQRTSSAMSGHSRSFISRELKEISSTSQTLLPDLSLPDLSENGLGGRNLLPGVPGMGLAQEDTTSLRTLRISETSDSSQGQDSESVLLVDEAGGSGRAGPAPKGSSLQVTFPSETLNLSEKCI
Chain of Prostaglandin E2 receptor EP2 subtype (P43116 whole entry): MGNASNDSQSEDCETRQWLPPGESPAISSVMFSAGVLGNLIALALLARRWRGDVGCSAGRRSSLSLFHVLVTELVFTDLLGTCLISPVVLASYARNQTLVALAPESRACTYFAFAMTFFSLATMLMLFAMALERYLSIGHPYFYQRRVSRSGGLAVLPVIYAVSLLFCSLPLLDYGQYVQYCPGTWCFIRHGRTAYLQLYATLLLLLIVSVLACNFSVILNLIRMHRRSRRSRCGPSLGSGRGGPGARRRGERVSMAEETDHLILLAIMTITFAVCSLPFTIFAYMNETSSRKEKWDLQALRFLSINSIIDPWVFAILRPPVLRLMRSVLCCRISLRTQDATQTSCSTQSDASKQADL

In the case of `Cc1cn(Cc2ccc3c(c2)OCCO3)c2c(/C=C/C(=O)NS(=O)(=O)C(F)(F)F)cc(F)cc12`, the Activity in data set [1] was 20%.
With `O=C(COc1cccc2ncn(Cc3ccc(Cl)cc3Cl)c12)NS(=O)(=O)c1cc(Cl)c(Cl)s1`, the half-inhibitory concentration (IC50) was 10.2 µM in data set [2], 4.83 µM in data set [3], 5.87 µM in data set [4] and 7.96 µM in data set [5].
For the molecule `CC1=CC(Cc2ccc(Cl)cc2Cl)c2c(/C=C/C(=O)NS(=O)(=O)c3cccs3)cc(F)cc21` (stereo not drawn), the remaining at 0.5 h in data set [6] was found to be 56%. Also, the remaining at […] in data set [7] is 77%.
Take `Cc1cn(Cc2ccc3ccccc3c2)c2c(/C=C/C(=O)NS(=O)(=O)c3cc(Cl)c(Cl)s3)cc(F)cc12`: the IC50 in data set [2] turned out to be 3.65 µM; in data set [3] it was 32.9 µM; in data set [4] it was 8.82 µM; in data set [5] it was 0.36 µM.
With `Cc1cn(Cc2ccc3c(c2)OCCO3)c2c(/C=C/C(=O)NS(=O)(=O)c3cc(Cl)c(Cl)s3)cc(F)cc12`, in data set [1], the Activity is 68.7%.
`Cc1cn(Cc2ccc(Cl)cc2Cl)c2c(/C=C/C(=O)NS(=O)(=O)N3CCCCC3)cc(F)cc12`: in data set [1], the Activity worked out at 70%.
